Experimental data taken from ChEMBL document CHEMBL1152497, “Ligand-based design and synthesis of novel sodium channel blockers from a combined phenytoin-lidocaine pharmacophore” (Bioorg Med Chem, 2009).
Where a name gives a salt, the structure may show the parent alone. Activity calls are given as the source filed them. The rule behind the calls is not given here.

Tests used:
Rattus norvegicus = species on record: Rattus norvegicus; assay: Displacement of [3H]-BTX-B from neuronal voltage-gated sodium channel in rat cerebral cortex synaptoneurosomes at 40 uM; assay type: tissue-based
How it was run: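 Single-concentration screen at 40 μM. Rat forebrain membranes with [3H]-batrachotoxin (30–60 Ci/mmol) in 50 mM HEPES pH 7.4 containing 130 mM choline chloride, 37 °C for 60 min. Rapid vacuum filtration onto glass fiber filters, and trapped radioactivity compared with control values to give percent displacement. Aconitine 1 μM as positive control.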

[1] = molecular target: Sodium channel protein type 2 subunit alpha (Homo sapiens) (UniProt Q99250); assay: Inhibition of human Nav1.2 channel expressed in HEK293 cells assessed as blocked of sodium current elicited at +10 mV for 12 mins from holding potential -100 mV at 100 uM measured after washout by patch clamp method; assay type: cell-based; settings: in the assay text read “12 ms” for “12 mins”
Sodium channel protein type 2 subunit alpha (Homo sapiens), sequence (Q99250 whole entry, looked up): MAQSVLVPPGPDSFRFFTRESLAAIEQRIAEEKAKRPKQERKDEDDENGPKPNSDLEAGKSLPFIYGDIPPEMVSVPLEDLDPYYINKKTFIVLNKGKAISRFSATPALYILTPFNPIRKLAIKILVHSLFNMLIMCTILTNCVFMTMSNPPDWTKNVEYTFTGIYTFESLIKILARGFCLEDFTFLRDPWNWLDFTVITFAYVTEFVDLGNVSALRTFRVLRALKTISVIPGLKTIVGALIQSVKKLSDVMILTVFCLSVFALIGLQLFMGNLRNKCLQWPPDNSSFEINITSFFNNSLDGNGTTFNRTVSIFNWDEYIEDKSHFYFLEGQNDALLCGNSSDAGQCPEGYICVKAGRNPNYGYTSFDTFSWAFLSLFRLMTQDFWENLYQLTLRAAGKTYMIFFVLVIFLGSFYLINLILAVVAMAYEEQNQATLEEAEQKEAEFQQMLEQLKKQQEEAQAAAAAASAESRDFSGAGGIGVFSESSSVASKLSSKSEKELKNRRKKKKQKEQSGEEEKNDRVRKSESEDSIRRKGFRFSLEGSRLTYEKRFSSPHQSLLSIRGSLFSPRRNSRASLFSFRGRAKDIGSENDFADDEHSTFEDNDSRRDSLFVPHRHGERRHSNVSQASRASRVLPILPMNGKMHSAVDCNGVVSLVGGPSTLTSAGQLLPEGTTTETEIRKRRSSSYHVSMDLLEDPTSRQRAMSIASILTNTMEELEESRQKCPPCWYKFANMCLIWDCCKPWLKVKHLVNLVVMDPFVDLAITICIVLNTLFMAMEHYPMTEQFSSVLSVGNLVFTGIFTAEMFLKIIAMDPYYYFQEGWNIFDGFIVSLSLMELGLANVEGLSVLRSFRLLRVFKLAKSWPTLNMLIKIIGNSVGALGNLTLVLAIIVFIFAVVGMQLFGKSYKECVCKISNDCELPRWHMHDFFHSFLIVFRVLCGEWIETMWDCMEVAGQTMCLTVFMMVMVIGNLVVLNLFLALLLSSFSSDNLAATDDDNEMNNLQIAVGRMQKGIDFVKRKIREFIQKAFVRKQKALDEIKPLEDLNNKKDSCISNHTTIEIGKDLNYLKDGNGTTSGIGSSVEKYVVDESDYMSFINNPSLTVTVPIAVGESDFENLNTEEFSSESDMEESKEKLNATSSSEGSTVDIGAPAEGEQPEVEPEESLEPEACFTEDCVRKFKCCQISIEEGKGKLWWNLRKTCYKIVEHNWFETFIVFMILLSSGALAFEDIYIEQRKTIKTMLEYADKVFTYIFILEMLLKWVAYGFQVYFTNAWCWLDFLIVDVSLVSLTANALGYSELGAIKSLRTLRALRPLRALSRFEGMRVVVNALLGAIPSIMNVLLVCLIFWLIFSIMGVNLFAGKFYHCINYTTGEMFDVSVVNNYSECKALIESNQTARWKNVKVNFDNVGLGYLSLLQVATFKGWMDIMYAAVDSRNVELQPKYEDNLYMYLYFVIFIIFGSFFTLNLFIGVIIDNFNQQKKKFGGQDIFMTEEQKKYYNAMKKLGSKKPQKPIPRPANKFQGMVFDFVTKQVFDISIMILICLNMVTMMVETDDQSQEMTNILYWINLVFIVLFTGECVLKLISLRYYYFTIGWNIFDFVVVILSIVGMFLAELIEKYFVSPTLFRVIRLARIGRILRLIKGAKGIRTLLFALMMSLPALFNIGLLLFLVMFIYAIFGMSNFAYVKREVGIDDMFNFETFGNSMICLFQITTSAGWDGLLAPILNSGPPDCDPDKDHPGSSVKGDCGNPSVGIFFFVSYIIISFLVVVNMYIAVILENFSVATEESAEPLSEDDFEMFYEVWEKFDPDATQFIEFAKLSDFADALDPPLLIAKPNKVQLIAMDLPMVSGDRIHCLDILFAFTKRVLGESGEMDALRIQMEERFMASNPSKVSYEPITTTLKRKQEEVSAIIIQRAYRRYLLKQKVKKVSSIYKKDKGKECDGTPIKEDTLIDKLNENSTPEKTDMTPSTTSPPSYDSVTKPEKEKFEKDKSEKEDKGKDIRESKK
How it was run: (§1)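 Whole-cell patch clamp on HEK293 cells stably expressing human Nav1.2, grown in DMEM/F12 with 10% FBS, penicillin/streptomycin and G418 at 37 °C, 5% CO2. Step to +10 mV for 12 ms from −100 mV holding. Pipette contains CsCl/BAPTA (pH 7.4); bath contains 130 mM NaCl (pH 7.4). DMSO at most 0.3%, 20–22 °C, ≥75% series-resistance compensation. Compound at 100 μM, followed by washout; n = 4.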

[2] = molecular target: Sodium channel protein type 2 subunit alpha (Homo sapiens) (UniProt Q99250); assay: Inhibition of human Nav1.2 channel expressed in HEK293 cells assessed as blocked of sodium current elicited at +10 mV for 12 mins from holding potential -100 mV at 100 uM by patch clamp method; assay type: cell-based; parameters: scale not given: the % may be the effect or the level left; settings: in the assay text read “12 ms” for “12 mins”; how it was run: as §1
[3] = Displacement of [3H]-BTX-B from neuronal voltage-gated sodium channel in rat cerebral cortex synaptoneurosomes; assay type: tissue-based
How it was run: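 Rat forebrain membranes incubated with [3H]-batrachotoxin (30–60 Ci/mmol) in 50 mM HEPES pH 7.4 with 130 mM choline chloride, 37 °C, 60 min. Stopped by rapid vacuum filtration onto glass fiber filters, and filter radioactivity compared with control. Percent inhibition at 5–7 concentrations spanning the IC50, each in triplicate. IC50 by Probit analysis of the concentration versus percent binding curve. Aconitine 1 μM as positive control.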

[4] = Lipophilicity, log P of the compound; assay type: physicochemical; settings: octanol/water
How it was run: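 logP calculated with a chemical properties tool, not measured.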

| Structure (SMILES) | IC50 [3] [µM] | logP [4] | further results |
| --- | --- | --- | --- |
| CCCCCCCC(O)(C(N)=O)c1cc(C)c(NC(=O)CN(CC)CC)c(C)c1 (stereo unspecified) | – | – | Activity (Rattus norvegicus): 83%; Activity [1]: inactive; Activity [2]: 67.7% |
| O=C1C(c2ccccc2)N2CCCCN1C2=O (stereo unspecified) | 700 | 2.01 | – |
| CCOC(=O)c1ccc(N)cc1 [BENZOCAINE] | 910 | 1.39 | – |
| COC(=O)[C@H]1[C@@H](OC(=O)c2ccccc2)C[C@@H]2CC[C@H]1N2C [COCAINE] | 49 | 1.82 | – |
| O=C1C(c2ccccc2)N2CCCCCN1C2=O (stereo unspecified) | 427 | 2.51 | – |
| CCN(CC)CC(=O)Nc1ccc(C2(c3ccccc3)NC(=O)NC2=O)cc1 (stereo unspecified) | – | – | Activity (Rattus norvegicus): 50% |
| O=C1NC(=O)C2(CCc3ccccc32)N1 (stereo unspecified) | 2110 | – | – |
| O=C1NC(=O)C(c2ccccc2)(c2ccccc2)N1 [PHENYTOIN] | 40 | – | – |
| CCCCCCCC1(c2cc(C)c(NC(=O)CN(CC)CC)c(C)c2)NC(=O)NC1=O (stereo unspecified) | – | – | Activity (Rattus norvegicus): 71% |
| CCN1C(=O)NC(=O)C1(C)c1ccccc1 (stereo unspecified) | 720 | – | – |
| CCCCC1(c2cccc(C)c2)NC(=O)NC1=O (stereo unspecified) | 58 | – | – |
| CCCCCCCC(O)(C(N)=O)c1ccccc1 (stereo unspecified) | 9 | – | – |
| CCN(CC)CCOC(=O)c1ccc(N)cc1 [PROCAINE] | 110 | 2.53 | – |
| CCCCCCCCCC(O)(C(N)=O)c1cc(C)c(NC(=O)CN(CC)CC)c(C)c1 (stereo unspecified) | – | – | Activity (Rattus norvegicus): 63% |
| CCCCC1(c2ccccc2)NC(=O)NC1=O (stereo unspecified) | 103 | – | – |
| CCN(CC)CC(=O)Nc1c(C)cc(C(O)(C(N)=O)c2ccccc2)cc1C (stereo unspecified) | – | – | Activity (Rattus norvegicus): 16% |
| CCCCCCC1(c2cc(C)c(NC(=O)CN(CC)CC)c(C)c2)NC(=O)NC1=O (stereo unspecified) | – | – | Activity (Rattus norvegicus): 68% |
| CCN(CC)CC(=O)Nc1ccc(C(O)(C(N)=O)c2ccccc2)cc1 (stereo unspecified) | – | – | Activity (Rattus norvegicus): 4% |
| CCCCCCC1(c2ccccc2)NC(=O)NC1=O (stereo unspecified) | 13 | – | – |
| CCCOc1cc(N)ccc1C(=O)OCCN(CC)CC [PROPOXYCAINE HYDROCHLORIDE] | 24 | 2.42 | – |
| CCOc1ccc(C(=O)OCCN(CC)CC)cc1 [PARETHOXYCAINE] | 24 | 2.74 | – |

| Structure (SMILES) | IC50 [3] [µM] | logP [4] | further results |
| --- | --- | --- | --- |
| CCCCC1(c2ccccc2C)NC(=O)NC1=O (stereo unspecified) | 225 | – | – |
| CC12C(=O)NC(=O)N1CCc1ccccc12 (stereo unspecified) | 250 | – | – |
| CCCCCCCCCC1(c2cc(C)c(NC(=O)CN(CC)CC)c(C)c2)NC(=O)NC1=O (stereo unspecified) | – | – | Activity (Rattus norvegicus): 69% |
| CCCCCC1(c2ccccc2)NC(=O)N(C)C1=O (stereo unspecified) | 39 | 2.96 | – |
| O=C1NC(=O)C2(CCCCc3ccccc32)N1 (stereo unspecified) | 251 | – | – |
| CCCCCCCC1(c2ccccc2)NC(=O)NC1=O (stereo unspecified) | 5 | – | – |
| CCCCOc1cc(C(=O)NCCN(CC)CC)c2ccccc2n1 [DIBUCAINE] | – | 3.77 | – |
| CCCOc1ccc(C(=O)OCCN(CC)CC)cc1N [PROPARACAINE] | 2 | 2.42 | – |
| O=C1NC(=O)C2(CCCCCc3ccccc32)N1 (stereo unspecified) | 251 | – | – |
| CCCCCCCCC1(c2ccccc2)NC(=O)NC1=O (stereo unspecified) | 5 | 4.96 | – |
| CCCCC1(c2ccc(C)cc2)NC(=O)NC1=O (stereo unspecified) | 95 | – | – |
| O=C1NC(=O)C(c2ccccc2)(C2CCCCC2)N1 (stereo unspecified) | 58 | – | – |
| CCCN(CC)C(CC)C(=O)Nc1c(C)cccc1C (stereo unspecified) [ETIDOCAINE] | – | 3.87 | – |
| CC1CCCCN1CCCOC(=O)c1ccccc1 (stereo unspecified) [PIPEROCAINE] | 12.9 | 3.01 | – |
| CCN(CC)CC(=O)Nc1c(C)cc(C2(c3ccccc3)NC(=O)NC2=O)cc1C (stereo unspecified) | – | – | Activity (Rattus norvegicus): 49% |
| CCCC1(c2ccccc2)NC(=O)NC1=O (stereo unspecified) | 162 | – | – |
| CCCCNc1ccc(C(=O)OCCN(C)C)cc1 [TETRACAINE] | – | 3.27 | – |
| O=C1NC(=O)C2(CCCc3ccccc32)N1 (stereo unspecified) | 851 | – | – |
| CC(CNC1CCCCC1)OC(=O)c1ccccc1 (stereo unspecified) [HEXYLCAINE] | 7.1 | 3.34 | – |
| CCCNC(C)C(=O)Nc1ccccc1C (stereo unspecified) [PRILOCAINE] | 53.7 | 2.18 | – |
